Calls of active or inactive are those of the source. The rule behind the calls is not given here.
What was measured:
HCC 2998 = test: Cytotoxicity against human HCC2998 cells assessed as inhibition of tumor growth after 24 hrs; assay type: functional, cell-based; details: HCC 2998, 24 h
[1] = Cytotoxicity against human NCI60 cells assessed as inhibition of tumor growth after 24 hrs; assay type: functional, cell-based; details: NCI60, 24 h
[2] = Cytotoxicity against human HCT15 cells assessed as inhibition of tumor growth after 24 hrs; assay type: functional, cell-based; details: HCT-15, 24 h
K562 = test: Antileukemic activity against human K562 cells assessed as inhibition of tumor growth after 24 hrs; assay type: functional, cell-based; details: K562, 24 h
SR = test: Antileukemic activity against human SR cells assessed as inhibition of tumor growth after 24 hrs; assay type: functional, cell-based
SW-620 = test: Cytotoxicity against human SW620 cells assessed as inhibition of tumor growth after 24 hrs; assay type: functional, cell-based; details: SW-620, 24 h
CCRF-CEM [3] = test: Antiproliferative activity against human CEM cells after 72 hrs by coulter counting analysis; assay type: functional, cell-based
How it was run: (§1)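 Cells exposed to a range of concentrations in RPMI 1640 at 37°C for 72 h. Surviving cells counted by Coulter counter. IC50 taken from concentration-response curves, mean ± SD of at least three independent experiments.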

RPMI-8226 = test: Ratio of melphalan IC50 to compound IC50 for human RPMI8226 cells; assay type: functional; details: pooled result: one value given for 3 cell lines, strains, targets or settings
[4] = Antileukemic activity against human RPMI8226 cells assessed as inhibition of tumor growth after 24 hrs; assay type: functional, cell-based; details: rpmi-8226
COLO 205 [5] = test: Cytotoxicity against human COLO205 cells assessed as inhibition of tumor growth after 24 hrs; assay type: functional, cell-based; details: COLO 205, 24 h
KM12 = test: Cytotoxicity against human KM12 cells assessed as inhibition of tumor growth after 24 hrs; assay type: functional, cell-based; details: KM12, 24 h
HL-60(TB) = test: Antileukemic activity against human HL-60(TB) cells assessed as inhibition of tumor growth after 24 hrs; assay type: functional, cell-based; details: HL-60, 24 h
COLO 205 [6] = test: Ratio of 5-fluorouracil IC50 to compound IC50 for human COLO205 cells; assay type: functional; details: pooled result: one value given for 5 cell lines, strains, targets or settings
MOLT-4 [7] = test: Ratio of curcumin IC50 to compound IC50 for human Molt4/C8 cells; assay type: functional; details: pooled result: one value given for 4 cell lines, strains, targets or settings
L1210 = test: Antiproliferative activity against mouse L1210 cells after 72 hrs by coulter counting analysis; assay type: functional, cell-based; details: L1210, 72 h
HeLa = test: Antiproliferative activity against human HeLa cells after 72 hrs by coulter counting analysis; assay type: functional, cell-based; how it was run: as §1
MOLT-4 [8] = test: Ratio of melphalan IC50 to compound IC50 for human Molt4/C8 cells; assay type: functional; details: pooled result: one value given for 4 cell lines, strains, targets or settings
[9] = Antiproliferative activity against human Molt4/C8 cells after 72 hrs by coulter counting analysis; assay type: functional, cell-based; details: MOLT-4, 72 h; how it was run: as §1
YT = test: Cytotoxicity against human YT cells assessed as dead cells at 1 uM after 24 hrs; assay type: functional
How it was run: (§2)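 Dienones added as DMSO solutions to cells in RPMI medium and incubated 24 h at 37°C. Cytotoxicity was scored as cell-membrane disruption by propidium iodide staining and expressed as percentage of dead cells, averaged over three independent experiments.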

HCC70 = test: Cytotoxicity against human HCC70 cells assessed as dead cells at 1 uM after 24 hrs; assay type: functional; how it was run: as §2
CCRF-CEM [10] = test: Cytotoxicity against human CEM cells assessed as dead cells at 1 uM after 24 hrs; assay type: functional; how it was run: as §2
[11] = Cytotoxicity against human NALM6 cells assessed as dead cells at 1 uM after 24 hrs; assay type: functional, NALM-6; how it was run: as §2
[12] = Cytotoxicity against human MCF10A cells assessed as dead cells at 1 uM after 24 hrs; assay type: cell-based; details: mcf-10a
How it was run: (§3)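 Compounds added from DMSO solutions to cells in medium (RPMI; DMEM for Hs-27 fibroblasts) and incubated 24 h at 37°C. Membrane disruption scored by propidium iodide uptake. Result is percentage of dead cells, average of three independent experiments.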

[13] = Cytotoxicity against human HuT-102 cells assessed as dead cells at 1 uM after 24 hrs; assay type: functional; how it was run: as §2
MCF7 = test: Cytotoxicity against human MCF7 cells assessed as dead cells at 1 uM after 24 hrs; assay type: functional; how it was run: as §2
HS27 = test: Cytotoxicity against human HS27 cells assessed as dead cells at 1 uM after 24 hrs; assay type: cell-based; details: hs27, 24 h; how it was run: as §3
[14] = Cytotoxicity against human MOLT3 cells assessed as dead cells at 1 uM after 24 hrs; assay type: functional, MOLT-3; how it was run: as §2
[15] = Cytotoxicity against human MDA231 cells assessed as dead cells at 1 uM after 24 hrs; assay type: functional, MDA-MB-231; how it was run: as §2
DU-145 = test: Cytotoxicity against human DU145 cells assessed as dead cells at 1 uM after 24 hrs; assay type: functional; how it was run: as §2
[16] = Cytotoxicity against human SupT1 cells assessed as dead cells at 1 uM after 24 hrs; assay type: functional, SUP-T1; how it was run: as §2
LAPC4 = test: Cytotoxicity against human LAPC4 cells assessed as dead cells at 1 uM after 24 hrs; assay type: functional; how it was run: as §2
BJAB = test: Cytotoxicity against human BJAB cells assessed as dead cells at 1 uM after 24 hrs; assay type: functional; how it was run: as §2
Ramos = test: Cytotoxicity against human Ramos cells assessed as dead cells at 1 uM after 24 hrs; assay type: functional; how it was run: as §2
Raji = test: Cytotoxicity against human Raji cells assessed as dead cells at 1 uM after 24 hrs; assay type: functional; how it was run: as §2
[17] = Cytotoxicity against human 22Rvl cells assessed as dead cells at 1 uM after 24 hrs; assay type: functional; how it was run: as §2
EL4 = test: Cytotoxicity against mouse EL4 cells assessed as dead cells at 1 uM after 24 hrs; assay type: functional; how it was run: as §2
Jurkat = test: Cytotoxicity against human Jurkat cells assessed as dead cells at 1 uM after 24 hrs; assay type: functional; how it was run: as §2
CCRF-CEM [18] = test: Induction of apoptosis in human CEM T-lymphocytes assessed as viable at necrotic cell stage at 1 uM after 8 hrs by flow cytometric analysis (reference value: 95.7%); assay type: functional
CCRF-CEM [19] = test: Induction of apoptosis in human CEM T-lymphocytes assessed as late apoptotic cells at 1 uM after 24 hrs by Annexin V/propidium iodide staining-based FITC analysis (reference value: 0.8%); assay type: functional
CCRF-CEM [20] = test: Induction of apoptosis in human CEM T-lymphocytes assessed as viable cells at 1 uM after 24 hrs by Annexin V/propidium iodide staining-based FITC analysis (reference value: 93.4%); assay type: functional; details: read-out: Activity
CCRF-CEM [21] = test: Induction of apoptosis in human CEM T-lymphocytes assessed as early apoptotic at necrotic cell stage at 1 uM after 8 hrs by flow cytometric analysis (reference value: 4.3%); assay type: functional
CCRF-CEM [22] = test: Induction of apoptosis in human CEM T-lymphocytes assessed as caspase3 activation at necrotic cell stage at 1 uM after 8 hrs by flow cytometric analysis (reference value: 0%); assay type: functional
CCRF-CEM [23] = test: Cytotoxicity against human CEM T-lymphocytes assessed as mitochondrial membrane depolarization at 1 uM after 8 hrs by JC-1 red/green staining analysis; assay type: functional, cell-based
How it was run: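 CEM cells (RPMI-1640, 10% FBS, 50,000 per well) were exposed to 1 μM compound for 8 h at 37°C, 5% CO2, in triplicate. They were then stained with 2 μM JC-1; the red signal marks polarized mitochondria and the green signal marks depolarized ones. Green-emitting cells were counted by flow cytometry, about 10,000 events. Controls: untreated, DMSO and CCCP 50 μM.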

CCRF-CEM [24] = test: Induction of apoptosis in human CEM T-lymphocytes assessed as late apoptotic at necrotic cell stage at 1 uM after 8 hrs by flow cytometric analysis (reference value: 0%); assay type: functional
CCRF-CEM [25] = test: Induction of apoptosis in human CEM T-lymphocytes assessed as early apoptotic cells at 1 uM after 24 hrs by Annexin V/propidium iodide staining-based FITC analysis (reference value: 5.6%); assay type: functional
CCRF-CEM [26] = test: Induction of apoptosis in human CEM T-lymphocytes assessed as necrotic cells at 1 uM after 24 hrs by Annexin V/propidium iodide staining-based FITC analysis (reference value: 0.2%); assay type: functional

Structure (SMILES) | IC50 (CCRF-CEM [3]) | IC50 (L1210) | IC50 (HeLa) | IC50 [9] | Activity (YT) | Activity (HCC70) | Activity (CCRF-CEM [10]) | Activity [11] | Activity [12] | Activity [13] | Activity (MCF7) | Activity (HS27) | Activity [14] | Activity [15] | Activity (DU-145) | Activity [16] | Activity (LAPC4) | Activity (BJAB) | Activity (Ramos) | Activity (Raji) | other results
COc1cc(/C=C2/CN(C(=O)CC(=O)N3C/C(=C\c4cc(OC)c(OC)c(OC)c4)C(=O)/C(=C/c4cc(OC)c(OC)c(OC)c4)C3)C/C(=C\c3cc(OC)c(OC)c(OC)c3)C2=O)cc(OC)c1OC | 284 nM | 214 nM | 216 nM | 60 nM | – | – | – | – | – | – | – | – | – | – | – | – | – | – | – | – | IC50 (HCC 2998): 100 nM; IC50 [1]: 50 nM; IC50 [2]: 30 nM; IC50 (K562): 30 nM; IC50 (SR): 10 nM; IC50 (SW-620): 50 nM; Ratio IC50 (RPMI-8226): 1890; IC50 [4]: 50 nM; IC50 (COLO 205 [5]): 60 nM; IC50 (KM12): 40 nM; IC50 (HL-60(TB)): 40 nM; Ratio IC50 (COLO 205 [6]): 141; Ratio IC50 (MOLT-4 [7]): 66.8; Ratio IC50 (MOLT-4 [8]): 14.2
COc1cc(/C=C2\CN(C(=O)C(=O)N3C/C(=C\c4cc(OC)c(OC)c(OC)c4)C(=O)/C(=C/c4cc(OC)c(OC)c(OC)c4)C3)C/C(=C\c3cc(OC)c(OC)c(OC)c3)C2=O)cc(OC)c1OC | 325 nM | 182 nM | 246 nM | 47 nM | 13% | 7.3% | 84.1% | 67.6% | 7.6% | 50.5% | 43.2% | 15.4% | 30.3% | 4.7% | 41.3% | 38.2% | 9.7% | 60.9% | 65.1% | 55.7% | IC50 (HCC 2998): 100 nM; IC50 [1]: 60 nM; IC50 [2]: 70 nM; IC50 (K562): 30 nM; IC50 (SR): 20 nM; IC50 (SW-620): 30 nM; Ratio IC50 (RPMI-8226): 1418; IC50 [4]: 20 nM; IC50 (COLO 205 [5]): 70 nM; IC50 (KM12): 60 nM; Activity [17]: 3.4%; Activity (EL4): 33.8%; IC50 (HL-60(TB)): 70 nM; Activity (Jurkat): 78.7%; Ratio IC50 (COLO 205 [6]): 121; Ratio IC50 (MOLT-4 [7]): 63.8; Ratio IC50 (MOLT-4 [8]): 13.5
COc1ccc(/C=C2\CN(C(=O)C(=O)N3C/C(=C\c4ccc(OC)c(OC)c4)C(=O)/C(=C/c4ccc(OC)c(OC)c4)C3)C/C(=C\c3ccc(OC)c(OC)c3)C2=O)cc1OC | 4360 nM | 6310 nM | 4430 nM | 779 nM | 39.2% | 3.9% | 88.1% | 60.7% | 5.8% | 50.9% | 17.7% | 10.2% | 31.8% | 4.6% | 45.7% | 33% | 35.4% | 62.8% | 87.4% | 56.3% | Activity (CCRF-CEM [18]): 91%; Activity (CCRF-CEM [19]): 38%; viability at 1 µM (CCRF-CEM [20]): 15.4%; Activity (CCRF-CEM [21]): 9%; Activity (CCRF-CEM [22]): 0%; Activity (CCRF-CEM [23]): Active; Activity (CCRF-CEM [24]): 0%; Activity [17]: 38.2%; Activity (EL4): 46.5%; Activity (CCRF-CEM [25]): 12.8%; Activity (CCRF-CEM [26]): 33.8%; Activity (Jurkat): 84.8%
COc1ccc(/C=C2/CN(C(=O)CC(=O)N3C/C(=C\c4ccc(OC)c(OC)c4)C(=O)/C(=C/c4ccc(OC)c(OC)c4)C3)C/C(=C\c3ccc(OC)c(OC)c3)C2=O)cc1OC | 348 nM | 378 nM | 370 nM | 388 nM | 32.3% | 2.1% | 77.6% | 63.9% | 6.1% | 51.6% | 23% | 6.4% | 2.6% | 1.8% | 67.4% | 31% | 20.6% | 61% | 88.6% | 50.8% | Activity (CCRF-CEM [18]): 87.7%; Activity (CCRF-CEM [19]): 23.3%; viability at 1 µM (CCRF-CEM [20]): 2.5%; Activity (CCRF-CEM [21]): 12.3%; Activity (CCRF-CEM [22]): 0%; Activity (CCRF-CEM [23]): Active; Activity (CCRF-CEM [24]): 0%; Activity [17]: 2%; Activity (EL4): 43.7%; Activity (CCRF-CEM [25]): 70.2%; Activity (CCRF-CEM [26]): 3.9%; Activity (Jurkat): 83.9%

Source: ChEMBL document CHEMBL3352437, “Novel 3,5-bis(arylidene)-4-oxo-1-piperidinyl dimers: structure-activity relationships and potent antileukemic and antilymphoma cytotoxicity” (Eur J Med Chem, 2014)
